Results reported in ChEMBL document CHEMBL1165943, “Design and synthesis of new anticancer pyrimidines with multiple-kinase inhibitory effect” (Bioorg Med Chem, 2010).

Columns and labels:
UACC-62 [1] = assay: Growth inhibition of human UACC62 cells after 48 hrs by sulforhodamine B assay; type: functional, cell-based; conditions: UACC-62, 48 h
Procedure, shortened: (§1)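 Cells grown in RPMI 1640 with 5% FBS and 2 mM L-glutamine, seeded at 5,000–40,000 cells/well according to doubling time. After 24 h, time-zero plates are TCA-fixed. Five concentrations (10-fold or ½log dilutions, DMSO stocks) are applied for 48 h at 37 °C, 5% CO₂. Cells are TCA-fixed, SRB-stained and read at 515 nm. IC₅₀ is taken from [(Ti−Tz)/(C−Tz)]×100 = 50.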

SK-OV-3 [2] = assay: Growth inhibition of human SKOV3 cells after 48 hrs by sulforhodamine B assay; type: functional, cell-based; conditions: SK-OV-3, 48 h; procedure, shortened: as §1
ACHN = assay: Growth inhibition of human ACHN cells after 48 hrs by sulforhodamine B assay; type: functional, cell-based
Procedure, shortened: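 Five-dose SRB assay. Cells in RPMI 1640 with 5% FBS and 2 mM L-glutamine were seeded at 5,000–40,000 cells/well, with a TCA-fixed time-zero plate (Tz) taken at 24 h. Compound stocks were in DMSO, serially diluted 10-fold or ½-log to five concentrations, and incubated 48 h at 37 °C. Plates were stained with SRB and read at 515 nm. IC₅₀ was taken where [(Ti−Tz)/(C−Tz)]×100 = 50.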

T47D = assay: Growth inhibition of human T47D cells after 48 hrs by sulforhodamine B assay; type: functional, cell-based; procedure, shortened: as §1
KM12 = assay: Cytotoxicity against human KM12 cells assessed as cell growth at 0.001 uM after 48 hrs by sulforhodamine B assay; type: functional; conditions: KM12, 48 h, read-out: Activity
SW-620 = assay: Cytotoxicity against human SW620 cells assessed as cell growth at 0.001 uM after 48 hrs by sulforhodamine B assay; type: functional; conditions: SW-620, 48 h, read-out: Activity
SK-OV-3 [3] = assay: Cytotoxicity against human SKOV3 cells assessed as cell growth at 0.001 uM after 48 hrs by sulforhodamine B assay; type: functional; conditions: SK-OV-3, 48 h, read-out: Activity
[4] = Cytotoxicity against human Hs 578T cells assessed as cell growth at 0.001 uM after 48 hrs by sulforhodamine B assay; type: functional; conditions: read-out: Activity
EKVX = assay: Cytotoxicity against human EKVX cells assessed as cell growth at 100 nM after 48 hrs by sulforhodamine B assay; type: functional; conditions: read-out: Activity
NCI-H322M = assay: Cytotoxicity against human NCI-H322M cells assessed as cell growth at 100 nM after 48 hrs by sulforhodamine B assay; type: functional; conditions: read-out: Activity
SF-539 = assay: Cytotoxicity against human SF539 cells assessed as cell growth at 100 nM after 48 hrs by sulforhodamine B assay; type: functional; conditions: SF-539, 48 h, read-out: Activity
MDA-MB-435 = assay: Cytotoxicity against human MDA-MB-435 cells assessed as cell growth at 100 nM after 48 hrs by sulforhodamine B assay; type: functional; conditions: MDA-MB-435, 48 h, read-out: Activity
UACC-62 [5] = assay: Cytotoxicity against human UACC62 cells assessed as cell growth at 100 nM after 48 hrs by sulforhodamine B assay; type: functional; conditions: UACC-62, 48 h, read-out: Activity
OVCAR-5 = assay: Cytotoxicity against human OVCAR5 cells assessed as cell growth at 100 nM after 48 hrs by sulforhodamine B assay; type: functional; conditions: OVCAR-5, 48 h, read-out: Activity
A549 = assay: Cytotoxicity against human A549 cells assessed as cell growth at 0.01 uM after 48 hrs by sulforhodamine B assay; type: functional; conditions: A549, 48 h, read-out: Activity
Procedure, shortened: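 Cells grown in RPMI 1640 with 5% FBS and 2 mM L-glutamine, seeded at 5,000–40,000 cells/well by doubling time. Time-zero plates TCA-fixed after 24 h. Five concentrations (10-fold or half-log dilutions from DMSO stock) added; 48 h at 37 °C, 5% CO2. Cold TCA fixation (final 10%, 60 min, 4 °C), 0.4% SRB stain, dye solubilized in 10 mM trizma base, A515.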

U-251 = assay: Cytotoxicity against human U251 cells assessed as cell growth at 10 uM after 48 hrs by sulforhodamine B assay; type: functional; conditions: U-251, 48 h, read-out: Activity
M14 = assay: Cytotoxicity against human M14 cells assessed as cell growth at 0.01 uM after 48 hrs by sulforhodamine B assay; type: functional; conditions: M14, 48 h, read-out: Activity
UO-31 [6] = assay: Cytotoxicity against human UO31 cells assessed as cell growth at 100 nM after 48 hrs by sulforhodamine B assay; type: functional; conditions: UO-31, 48 h, read-out: Activity
SK-MEL-2 = assay: Cytotoxicity against human SK-MEL-2 cells assessed as cell growth at 10 uM after 48 hrs by sulforhodamine B assay; type: functional; conditions: SK-MEL-2, 48 h, read-out: Activity
UO-31 [7] = assay: Cytotoxicity against human UO31 cells assessed as cell growth at 10 uM after 48 hrs by sulforhodamine B assay; type: functional; conditions: UO-31, 48 h, read-out: Activity
DU-145 [8] = assay: Cytotoxicity against human DU145 cells assessed as cell growth at 10 uM after 48 hrs by sulforhodamine B assay; type: functional; conditions: DU-145, 48 h, read-out: Activity
[9] = Cytotoxicity against human Hs 578T cells assessed as cell growth at 10 uM after 48 hrs by sulforhodamine B assay; type: functional; conditions: read-out: Activity
UACC-257 = assay: Cytotoxicity against human UACC257 cells assessed as cell growth at 0.01 uM after 48 hrs by sulforhodamine B assay; type: functional; conditions: UACC-257, 48 h, read-out: Activity
MDA-MB-231 [10] = assay: Cytotoxicity against human MDA-MB-231 cells assessed as cell growth at 0.01 uM after 48 hrs by sulforhodamine B assay; type: functional; conditions: MDA-MB-231, 48 h, read-out: Activity
HL-60(TB) = assay: Growth inhibition of human HL-60(TB) cells after 48 hrs by sulforhodamine B assay; type: functional, cell-based; conditions: HL-60, 48 h
Procedure, shortened: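 HL-60(TB) suspension cells in RPMI 1640 with 5% FBS receive five 10-fold or ½log drug dilutions from DMSO stock for 48 h at 37 °C, 5% CO2. Settled cells are TCA-fixed, SRB-stained and read at 515 nm against a time-zero plate. […] is solved from [(Ti−Tz)/(C−Tz)]×100 = 50.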

DU-145 [11] = assay: Cytotoxicity against human DU145 cells assessed as cell growth at 1 uM after 48 hrs by sulforhodamine B assay; type: functional; conditions: DU-145, 48 h, read-out: Activity
MDA-MB-231 [12] = assay: Cytotoxicity against human MDA-MB-231 cells assessed as cell growth at 1 uM after 48 hrs by sulforhodamine B assay; type: functional; conditions: MDA-MB-231, 48 h, read-out: Activity
K562 = assay: Cytotoxicity against human K562 cells assessed as cell growth at 10 uM after 48 hrs by sulforhodamine B assay; type: functional; conditions: K562, 48 h, read-out: Activity

## CC(=O)c1ccccc1-c1ccc(-c2ccnc(NC(=O)Nc3cc(N4CCOCC4)cc(C(F)(F)F)c3)n2)cn1
UACC-62 [1]
  GI50: > 100 µM
  IC50: > 100 µM
  LC50 (concentration causing 50% net cell kill): > 100 µM
  TGI: > 100 µM
SK-OV-3 [2]
  GI50: > 100 µM
  IC50: 9.42 µM
  LC50 (concentration giving 50% net cell kill): > 100 µM
  TGI: > 100 µM
ACHN
  GI50: > 100 µM
  IC50: 6.89 µM
  LC50 (50% lethal concentration): > 100 µM
  TGI: > 100 µM
T47D
  GI50: > 100 µM
  IC50: > 100 µM
  LC50 (lethal concentration, 50% net cell kill): > 100 µM
  TGI: > 100 µM
KM12
  growth at 0.001 µM: 103%
SW-620
  growth at 0.001 µM: 98%
SK-OV-3 [3]
  growth at 0.001 µM: 111%
[4]
  growth at 0.001 µM: 107%
EKVX
  growth at 0.1 µM: 91%
NCI-H322M
  growth at 0.1 µM: 99%
SF-539
  growth at 0.1 µM: 88%
MDA-MB-435
  growth at 0.1 µM: 92%
UACC-62 [5]
  growth at 0.1 µM: 90%
OVCAR-5
  growth at 0.1 µM: 91%
A549
  growth at 0.01 µM: 102%
U-251
  growth at 10 µM: 39%
M14
  growth at 0.01 µM: 95%
UO-31 [6]
  growth at 0.1 µM: 80%
SK-MEL-2
  growth at 10 µM: -9%
UO-31 [7]
  growth at 10 µM: 86%
DU-145 [8]
  growth at 10 µM: 59%
[9]
  growth at 10 µM: 13%
UACC-257
  growth at 0.01 µM: 79%
MDA-MB-231 [10]
  growth at 0.01 µM: 99%
HL-60(TB)
  GI50: > 100 µM
  IC50: > 100 µM
  TGI: > 100 µM
HL-60(TB); read-out: LC50 (the source's name)
  CC50: > 100 µM
DU-145 [11]
  growth at 1 µM: 19%
MDA-MB-231 [12]
  growth at 1 µM: 35%
K562
  growth at 10 µM: 103%
